pIC50: −log10 of the molar value. In brackets after ≈: the same amount, converted by molar mass. Activity calls are given as the source filed them. The calls are words filed in the database; no cut-off is given here.

Consider 19 molecules from ChEMBL document CHEMBL1641583, “Design, synthesis, and biological evaluation of N-acetyl-S-(p-chlorophenylcarbamoyl)cysteine and its analogs as a novel class of anticancer agents” (Bioorg Med Chem, 2011).

For series [1], the system named is UACC-62. The series is described as follows: Cytotoxicity against human UACC62 cells after 6 days by MTT assay. The format is functional, cell-based. Conditions: UACC-62, 144 h. For orientation: Formazan colour is commonly taken as a measure of viable cells.
Series [2] in a line: Cytotoxicity against human GC3/C1 cells after 6 days by MTT assay. In kind it is functional, cell-based. Conditions: GC3/C1, 144 h.
For series [3], the system named is OVCAR-3. The series is described as follows: Cytotoxicity against human OVCAR3 cells after 6 days by MTT assay. In kind it is functional, cell-based. Particulars: OVCAR-3, 144 h.
Series [4] has as its system SK-MEL-2. The experiment in a line: Cytotoxicity against human SK-MEL-2 cells after 6 days by MTT assay. The format is functional, cell-based. Conditions: SK-MEL-2, 144 h.
In series [5] the test system is UACC-62. The series is described as follows: Cytotoxicity against human UACC62 cells after 1 to 3 days by MTT assay. In kind it is functional, cell-based.
For series [6], the system named is OVCAR-3. The series is described as follows: Cytotoxicity against human OVCAR3 cells after 1 to 3 days by MTT assay. In kind it is functional, cell-based.
In series [7] the test system is SK-MEL-2. The experiment in a line: Cytotoxicity against human SK-MEL-2 cells after 1 to 3 days by MTT assay. The format is functional, cell-based.
Series [8] relates to UACC-62. The experiment in a line: Ratio of compound IC50 to dacarbazine IC50 for human UACC62 cells. In kind it is functional.
In series [9] the test system is SK-MEL-2. The series is described as follows: Ratio of compound IC50 to dacarbazine IC50 for human SK-MEL-2 cells. The format is functional.
Series [10] in a line: Solubility of the compound in ethyl acetate. The format is physicochemical. The gist of the method:
(§1)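 Solubility measured in ethyl acetate and in 0.1 M phosphate buffer pH 7.4; reported in mg/mL.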

The nature of series [11]: Solubility of the compound in 0.1 M phosphate buffer at pH 7.4. In kind it is physicochemical. An outline of the steps:
as §1

In another series the test system is PC-3. The experiment in a line: Cytotoxicity against human PC3 cells after 6 days by MTT assay. In kind it is functional, cell-based.
The subject of the next series is NCI-H226. The series is described as follows: Cytotoxicity against human NCI-H226 cells after 6 days by MTT assay. In kind it is functional, cell-based.
For a further series, the system named is UO-31. The series is described as follows: Cytotoxicity against human UO31 cells after 6 days by MTT assay. In kind it is functional, cell-based.
The next series has as its system A-431. The series is described as follows: Cytotoxicity against human A431 cells after 6 days by MTT assay. In kind it is functional, cell-based.
The nature of series [12]: Cytotoxicity against african green monkey CV1 cells after 6 days by MTT assay. In kind it is cell-based. Conditions: Chlorocebus aethiops, CV-1, 144 h.
Series [13] has as its system UACC-62. The experiment in a line: Cell cycle arrest in human UACC62 cells assessed as DNA accumulation at 0.01 to 1 uM after 6 days using propidium iodide staining by flow cytometry. In kind it is functional, cell-based. An outline of the steps: (§2)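 Cells seeded in 75 cm² flasks (GC3/c1 0.3 million, UACC-62 0.14 million) in RPMI 1640/10% FBS, exposed 6 days; adherent cells only trypsinized, PBS-washed, 1 million fixed in 70% ethanol at 4 °C, RNase A 30 min 37 °C, propidium iodide 30 min dark at room temperature; DNA content by flow cytometry; mean ± SD, three independent experiments.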
For orientation: In flow cytometry, cells or beads pass a laser one at a time.

Series [14] in a line: Cell cycle arrest in human GC3/C1 cells assessed as DNA accumulation at 0.01 to 1 uM after 6 days using propidium iodide staining by flow cytometry. The format is functional, cell-based. The gist of the method:
as §2

Series [15] concerns UACC-62. The experiment in a line: Induction of apoptosis in human UACC62 cells assessed as translocation of phosphatidylserine from inner layer to outer layer of cell membrane after 6 days using annexin V staining by flow cytometry. The format is functional, cell-based. The gist of the method: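 UACC-62 plated and dosed in 96-well format as for cytotoxicity, 6 days; adherent plus floating cells trypsinized, PBS-washed, 1×10^6 cells/mL in annexin-binding buffer; ~1×10^5 cells stained with Alexa Fluor 488 annexin V and PI 15 min dark, room temperature; early plus late apoptotic fractions summed by flow cytometry; mean ± SD, three experiments.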

Series [16] deals with UACC-62. The series is described as follows: Induction of apoptosis in human UACC62 cells assessed as translocation of phosphatidylserine from inner layer to outer layer of cell membrane at > 1 uM after 6 days using annexin V staining by flow cytometry. The format is functional, cell-based.

As for `CSc1ccccc1NC(=O)SC[C@H](NC(C)=O)C(=O)O`, the pIC50 (in the series on UACC-62 [1]; in [2]; in the series with OVCAR-3 [3]) was under 3.70 each time.
As to `CC(=O)N[C@@H](CSC(=O)Nc1ccccc1)C(=O)O`, the pIC50 in the series with UACC-62 [1] is 3.90; in series [2] it was 3.75; in the series on OVCAR-3 [3] it was 3.81.
Consider `CC(=O)N[C@@H](CSC(=O)Nc1ccc([N+](=O)[O-])cc1Cl)C(=O)O`, for which the negative logarithm of the IC50 (pIC50) (in the series with UACC-62 [1]; in series [2]; in the series on OVCAR-3 [3]) was under 3.70 throughout.
For `CC(=O)N[C@@H](CSC(=O)Nc1ccc(Br)cc1)C(=O)O`, the pIC50 with UACC-62 [1] is 6.49; in series [2], 4.20; with OVCAR-3 [3] it was under 3.70; in the series on SK-MEL-2 [4], 6.92. Moreover, the outcome in the series on UACC-62 [5], in the series on OVCAR-3 [6] and in the series on SK-MEL-2 [7] was inactive. Also, the “Ratio IC50” value is given as 37 with UACC-62 [8] and 1000 in the series with SK-MEL-2 [9]. For the same molecule, the solubility in [10] worked out at 50 mg/mL (≈ 138 mM); in series [11], 24 mg/mL (≈ 66.4 mM).
`COc1ccc(OC)c(NC(=O)SC[C@H](NC(C)=O)C(=O)O)c1`: the pIC50 (with UACC-62 [1]; in [2]; in the series on OVCAR-3 [3]) was under 3.70 throughout.
For `CN(C)/N=N/c1[nH]cnc1C(N)=O` [DACARBAZINE], the pIC50 is 4.93 in the series with UACC-62 [1], 5.12 in [2], 4.75 in the series with OVCAR-3 [3] and 3.92 in the series on SK-MEL-2 [4].
As to `CC(=O)N[C@@H](CSC(=O)Nc1cc(Cl)cc(Cl)c1)C(=O)O`, the pIC50 (in the series on UACC-62 [1]; in series [2]; in the series on OVCAR-3 [3]) was under 3.70 each time.
As for `CC(=O)N[C@@H](CSC(=O)Nc1ccccc1Cl)C(=O)O`, the pIC50 (in the series on UACC-62 [1]; in series [2]; in the series with OVCAR-3 [3]) was under 3.70 throughout.
Take `COc1ccccc1NC(=O)SC[C@H](NC(C)=O)C(=O)O`: the negative logarithm of the IC50 (pIC50) (with UACC-62 [1]; in [2]; in the series with OVCAR-3 [3]) was under 3.70 each time.
In the case of `CC(=O)N[C@@H](CSC(=O)Nc1cccc2ccccc12)C(=O)O`, the pIC50 (in the series on UACC-62 [1]; in series [2]; in the series with OVCAR-3 [3]) was under 3.70 each time.
Take `CC(=O)N[C@@H](CSC(=O)Nc1ccccc1F)C(=O)O`: the negative logarithm of the IC50 (pIC50) (in the series on UACC-62 [1]; in series [2]; in the series with OVCAR-3 [3]) was under 3.70 in each case.
In the case of `CC(=O)N[C@@H](CSC(=O)Nc1ccc(C(F)(F)F)cc1[N+](=O)[O-])C(=O)O`, the pIC50 (in the series on UACC-62 [1]; in series [2]; in the series with OVCAR-3 [3]) was under 3.70 throughout.
In the case of `COc1ccccc1CNC(=O)SC[C@H](NC(C)=O)C(=O)O`, the pIC50 (with UACC-62 [1]; in [2]; with OVCAR-3 [3]) was under 3.70 each time.
On to `CC(=O)N[C@@H](CSC(=O)Nc1ccc(Cl)cc1)C(=O)O`, for which the pIC50 is 7.62 in the series with UACC-62 [1]; 5.09 in series [2]; under 3.70 in the series on OVCAR-3 [3]; 8.10 in the series with SK-MEL-2 [4]; 3.28 in series [12]. The result in the series on UACC-62 [5], with OVCAR-3 [6], in the series on SK-MEL-2 [7], with PC-3, with NCI-H226 and in the series with UO-31 was inactive. The result (in the series with A-431; in the series on UACC-62 [13]; in series [14]; in the series on UACC-62 [16]) was inactive. Also, the “Ratio IC50” value in the series with UACC-62 [8] is recorded as 490; in the series on SK-MEL-2 [9] it was 16000. The solubility in series [10] stood at 721 mg/mL (≈ 2280 mM); in series [11], 26 mg/mL (≈ 82.1 mM). In the series on UACC-62 [15], the Activity entry is “Dose-dependent effect”.
Regarding `CC(=O)N[C@@H](CSC(=O)Nc1cccc(Cl)c1)C(=O)O`, the negative logarithm of the IC50 (pIC50) (in the series with UACC-62 [1]; in [2]; in the series on OVCAR-3 [3]) was under 3.70 in each case.
Consider `CC(=O)N[C@@H](CSC(=O)NCc1ccc(Cl)cc1)C(=O)O`, for which the negative logarithm of the IC50 (pIC50) (in the series on UACC-62 [1]; in [2]; with OVCAR-3 [3]) was under 3.70 throughout.
`CC(=O)N[C@@H](CSC(=O)Nc1ccc(I)cc1)C(=O)O`: the figures for the negative logarithm of the IC50 (pIC50) (in the series with UACC-62 [1]; in series [2]; in the series with OVCAR-3 [3]) were 4.34, under 3.70 and under 3.70, respectively.
With `CC(=O)N[C@@H](CSC(=O)Nc1ccc(F)cc1)C(=O)O`, the pIC50 in the series with UACC-62 [1] was 7.44; in [2], 3.94; with OVCAR-3 [3] it was under 3.70; in the series on SK-MEL-2 [4] it was 6.37. The result in the series with UACC-62 [5], in the series on OVCAR-3 [6] and with SK-MEL-2 [7] was inactive. Moreover, the “Ratio IC50” value with UACC-62 [8] is 328; in the series on SK-MEL-2 [9], 279. In addition, the figures for the solubility in [10] and in series [11] were 388 mg/mL (≈ 1290 mM) and 26 mg/mL (≈ 86.6 mM), respectively.
`COc1ccc(NC(=O)SC[C@H](NC(C)=O)C(=O)O)cc1`: the results for the pIC50 (in the series on UACC-62 [1]; in series [2]; with OVCAR-3 [3]) were 4.12, under 3.70 and under 3.70, respectively.

For orientation: pIC50 means the IC50 on a negative log10 scale, so that one unit is a factor of ten. The term solubility denotes the dissolved amount per volume that the medium holds.
